For one assay, the system named is Huh-7. As to the kind of experiment: Antiproliferative activity against human HuH7 cells incubated for 48 hrs by […] dye staining based assay. It counts as functional, cell-based. Conditions: Huh-7, 48 h. In short, it runs like this: (§1)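 After 24 h attachment, they were exposed 48 h to increasing concentrations of 0.1 to 25. Cells were then fixed in cold 90% ethanol/5% acetic acid, nuclei were Hoechst-stained, and nuclei were counted by automated imaging.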

The next assay deals with Caco-2. As to the kind of experiment: Antiproliferative activity against human Caco2 cells incubated for 48 hrs by […] dye staining based assay. Conditions: Caco-2, 48 h. It is filed as functional, cell-based. The essentials:
as §1

The subject of the next assay is MDA-MB-231. The assay can be described thus: Antiproliferative activity against human MDA-MB-231 cells incubated for 48 hrs by […] dye staining based assay. It counts as functional, cell-based. Conditions: MDA-MB-231, 48 h. The essentials: as §1
In another assay the test system is HCT-116. The assay can be described thus: Antiproliferative activity against human HCT116 cells incubated for 48 hrs by […] dye staining based assay. Conditions: HCT-116, 48 h. It is filed as functional, cell-based. The essentials: (§2)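 Cells were grown per ECACC recommendations and seeded in triplicate at 2 × 10³ (HCT-116) or 4 × 10³ (other lines) per well. After 24 h attachment, they were exposed 48 h to increasing concentrations of 0.1 to 25. Cells were then fixed in cold 90% ethanol/5% acetic acid, nuclei were Hoechst-stained, and nuclei were counted by automated imaging.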

For the next assay, the system named is PC-3. The assay can be described thus: Antiproliferative activity against human PC3 cells incubated for 48 hrs by […] dye staining based assay. It is filed as functional, cell-based. The note with it: PC-3, 48 h. In short, it runs like this: as §2
For a further assay, the system named is NCI-H727. As to the kind of experiment: Antiproliferative activity against human NCI-H727 cells incubated for 48 hrs by […] dye staining based assay. Conditions: NCI-H727, 48 h. It is filed as functional, cell-based. The essentials:
as §2

Assay [1] can be described thus: Antiproliferative activity against human Skin fibroblasts incubated for 48 hrs by […] dye staining based assay. The note with it: Skin fibroblast. In short, it runs like this:
as §2

The target in assay [2] is Dual specificity tyrosine-phosphorylation-regulated kinase 1A (Rattus norvegicus, UniProt Q63470). The assay can be described thus: Inhibition of rat recombinant GST-tagged DYRK1A expressed in Escherichia coli using myelin basic protein substrate.
In assay [3] the target is Cyclin-dependent kinase 5/CDK5 activator 1 (Homo sapiens, UniProt Q00535). The assay can be described thus: Inhibition of human recombinant CDK5/P25 using myelin basic protein substrate. It counts as protein-complex assay.
Assay [4] has as its target PI3-kinase p110-alpha/p85-alpha (Homo sapiens, UniProt P42336). As to the kind of experiment: Inhibition of PI3K p110alpha/p85alpha by fluorescence based immunoassay. It counts as protein-complex assay. The essentials:
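ADAPTA TR-FRET ADP-detection kinase assay. Detection used 6 nM Eu-anti-ADP antibody, 12 nM Alexa647-ADP tracer and 30 mM EDTA for 30 min. Read-out was excitation 340 nm with 665/615 nm emission ratio, converted to % conversion via an ATP–ADP titration curve.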

Assay [5] concerns the target Phosphatidylinositol 4,5-bisphosphate 3-kinase catalytic subunit gamma isoform (Homo sapiens, UniProt P48736). The assay can be described thus: Inhibition of PI3K p110gamma by fluorescence based immunoassay.

Some results are limits rather than exact numbers.

Chain of Cyclin-dependent kinase 5/CDK5 activator 1 (Q00535 whole entry): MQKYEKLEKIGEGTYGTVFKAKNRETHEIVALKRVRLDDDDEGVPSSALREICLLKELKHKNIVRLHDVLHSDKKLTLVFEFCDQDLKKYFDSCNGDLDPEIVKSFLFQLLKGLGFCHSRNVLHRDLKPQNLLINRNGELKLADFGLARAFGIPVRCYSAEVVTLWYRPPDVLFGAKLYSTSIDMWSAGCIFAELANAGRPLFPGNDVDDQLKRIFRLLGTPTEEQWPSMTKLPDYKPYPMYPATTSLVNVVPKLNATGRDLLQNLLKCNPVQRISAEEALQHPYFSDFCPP
Chain of Cyclin-dependent kinase 5/CDK5 activator 1 (Q15078 whole entry, further chain): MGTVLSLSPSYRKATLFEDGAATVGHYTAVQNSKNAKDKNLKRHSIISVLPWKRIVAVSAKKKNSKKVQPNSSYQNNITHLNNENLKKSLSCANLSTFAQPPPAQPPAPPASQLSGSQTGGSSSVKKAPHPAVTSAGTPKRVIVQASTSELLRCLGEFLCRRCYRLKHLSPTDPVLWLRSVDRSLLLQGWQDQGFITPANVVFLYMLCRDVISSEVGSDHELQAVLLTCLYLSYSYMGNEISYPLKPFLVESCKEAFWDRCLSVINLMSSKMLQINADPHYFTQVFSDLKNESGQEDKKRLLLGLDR
Chain of PI3-kinase p110-alpha/p85-alpha (P27986 whole entry): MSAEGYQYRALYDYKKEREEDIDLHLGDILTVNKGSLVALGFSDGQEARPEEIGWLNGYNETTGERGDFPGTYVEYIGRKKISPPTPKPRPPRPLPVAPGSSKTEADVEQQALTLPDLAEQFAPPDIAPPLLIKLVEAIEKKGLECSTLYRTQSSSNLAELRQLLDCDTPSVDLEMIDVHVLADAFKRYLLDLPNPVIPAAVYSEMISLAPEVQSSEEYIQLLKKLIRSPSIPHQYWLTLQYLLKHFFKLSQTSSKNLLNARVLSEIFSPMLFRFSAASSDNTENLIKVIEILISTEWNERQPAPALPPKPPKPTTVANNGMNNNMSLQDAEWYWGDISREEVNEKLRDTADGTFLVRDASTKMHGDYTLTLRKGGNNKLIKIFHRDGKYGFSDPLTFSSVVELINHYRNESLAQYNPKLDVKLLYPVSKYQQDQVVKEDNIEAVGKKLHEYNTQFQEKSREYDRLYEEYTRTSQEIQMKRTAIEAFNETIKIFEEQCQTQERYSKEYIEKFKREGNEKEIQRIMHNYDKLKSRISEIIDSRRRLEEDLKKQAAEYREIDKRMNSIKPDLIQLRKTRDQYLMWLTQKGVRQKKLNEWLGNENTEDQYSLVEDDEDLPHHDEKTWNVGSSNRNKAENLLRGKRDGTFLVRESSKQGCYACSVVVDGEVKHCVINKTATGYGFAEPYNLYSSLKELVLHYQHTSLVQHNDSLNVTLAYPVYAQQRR
Chain of PI3-kinase p110-alpha/p85-alpha (P42336 whole entry): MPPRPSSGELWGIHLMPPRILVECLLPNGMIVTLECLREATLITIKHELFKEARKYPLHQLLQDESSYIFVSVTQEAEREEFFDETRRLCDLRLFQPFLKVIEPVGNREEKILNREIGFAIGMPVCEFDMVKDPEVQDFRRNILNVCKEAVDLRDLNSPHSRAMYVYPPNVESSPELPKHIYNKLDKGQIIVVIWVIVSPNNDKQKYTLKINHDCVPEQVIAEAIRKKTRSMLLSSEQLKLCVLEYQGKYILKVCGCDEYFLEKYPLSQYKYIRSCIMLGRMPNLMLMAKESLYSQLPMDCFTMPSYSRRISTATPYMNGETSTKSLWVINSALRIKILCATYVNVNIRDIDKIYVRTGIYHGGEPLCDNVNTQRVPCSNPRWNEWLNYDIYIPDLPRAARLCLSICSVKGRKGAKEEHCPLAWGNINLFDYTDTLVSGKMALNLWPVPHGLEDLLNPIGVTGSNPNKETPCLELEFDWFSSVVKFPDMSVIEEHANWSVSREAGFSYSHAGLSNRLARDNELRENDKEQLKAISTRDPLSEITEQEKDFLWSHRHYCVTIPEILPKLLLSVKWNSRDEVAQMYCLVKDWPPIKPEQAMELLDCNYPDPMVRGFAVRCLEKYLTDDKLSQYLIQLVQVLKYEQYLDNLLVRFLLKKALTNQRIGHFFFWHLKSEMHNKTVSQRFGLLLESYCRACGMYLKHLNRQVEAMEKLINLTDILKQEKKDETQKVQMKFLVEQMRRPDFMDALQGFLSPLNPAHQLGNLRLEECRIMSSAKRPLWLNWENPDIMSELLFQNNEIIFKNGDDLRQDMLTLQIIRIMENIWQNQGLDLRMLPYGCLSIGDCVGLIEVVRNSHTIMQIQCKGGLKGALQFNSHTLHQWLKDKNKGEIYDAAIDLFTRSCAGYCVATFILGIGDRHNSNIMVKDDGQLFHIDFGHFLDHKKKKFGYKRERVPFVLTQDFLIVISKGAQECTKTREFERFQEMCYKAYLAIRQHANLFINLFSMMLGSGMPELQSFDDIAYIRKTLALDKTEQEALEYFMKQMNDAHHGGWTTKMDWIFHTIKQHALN
Chain of Phosphatidylinositol 4,5-bisphosphate 3-kinase catalytic subunit gamma isoform (P48736 whole entry, looked up, canonical isoform): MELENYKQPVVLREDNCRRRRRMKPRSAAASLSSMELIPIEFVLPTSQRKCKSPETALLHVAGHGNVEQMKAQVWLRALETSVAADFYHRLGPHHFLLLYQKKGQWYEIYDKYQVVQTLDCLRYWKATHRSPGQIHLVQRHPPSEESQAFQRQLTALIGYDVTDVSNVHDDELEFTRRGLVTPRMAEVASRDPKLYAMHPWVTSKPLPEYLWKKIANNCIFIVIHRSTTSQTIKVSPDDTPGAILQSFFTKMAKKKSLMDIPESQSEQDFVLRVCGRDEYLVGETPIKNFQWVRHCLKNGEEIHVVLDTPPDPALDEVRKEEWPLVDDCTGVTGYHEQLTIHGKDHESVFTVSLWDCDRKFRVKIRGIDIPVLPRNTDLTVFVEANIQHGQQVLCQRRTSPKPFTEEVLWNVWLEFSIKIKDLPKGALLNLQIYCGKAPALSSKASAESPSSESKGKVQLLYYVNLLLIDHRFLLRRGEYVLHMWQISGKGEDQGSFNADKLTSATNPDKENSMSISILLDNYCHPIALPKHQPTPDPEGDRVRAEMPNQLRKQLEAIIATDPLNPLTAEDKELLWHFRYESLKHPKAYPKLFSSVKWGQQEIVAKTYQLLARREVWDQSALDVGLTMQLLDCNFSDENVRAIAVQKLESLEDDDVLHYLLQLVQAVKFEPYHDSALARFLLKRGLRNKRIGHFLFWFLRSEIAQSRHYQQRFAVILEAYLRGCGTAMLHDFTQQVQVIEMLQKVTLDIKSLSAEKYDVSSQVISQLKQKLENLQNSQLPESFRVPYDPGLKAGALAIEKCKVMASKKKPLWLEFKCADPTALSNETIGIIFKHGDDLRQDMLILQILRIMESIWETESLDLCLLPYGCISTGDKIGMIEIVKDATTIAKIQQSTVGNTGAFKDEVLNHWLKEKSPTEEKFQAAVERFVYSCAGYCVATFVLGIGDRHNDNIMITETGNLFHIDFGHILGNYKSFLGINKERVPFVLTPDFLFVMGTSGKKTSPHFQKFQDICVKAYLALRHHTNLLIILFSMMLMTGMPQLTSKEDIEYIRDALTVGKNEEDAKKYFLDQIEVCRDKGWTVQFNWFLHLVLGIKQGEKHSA

Broadly, the IC50 is the midpoint of a concentration-inhibition curve. In the case of `Cc1n[nH]c(=O)c2[nH]c3ccc(Br)cc3c12`, the IC50 with Huh-7 was determined as 1.5 µM; in the assay on Caco-2, 2 µM; in the assay on MDA-MB-231, 6 µM; in the assay on HCT-116 it was 5 µM; with PC-3 it was 3 µM; in the assay with NCI-H727, 3 µM. This molecule displayed an IC50 in assay [1] of 8 µM.
On to `Cc1n[nH]c(=O)c2[nH]c3ccc(F)cc3c12`, for which the IC50 in [2] is 5.6 µM; in assay [3], above 10 µM; in [4] it was above 10 µM; with Huh-7 it was 1.5 µM; in the assay on Caco-2 it was 4 µM; with MDA-MB-231, 4 µM. The IC50 with HCT-116 is 5 µM; in the assay on PC-3 it was 3 µM; in the assay with NCI-H727 it was 2 µM; in assay [1], 10 µM.
Consider `COc1ccc2[nH]c3c(=O)[nH]nc(C)c3c2c1`, for which the half-inhibitory concentration (IC50) was 5 µM in assay [2]; above 10 µM in [3]; above 10 µM in [4]; 3 µM with Huh-7; 8 µM in the assay on Caco-2; 5 µM with MDA-MB-231. Further, the IC50 in the assay on HCT-116 is 15 µM; with PC-3, 7 µM; with NCI-H727 it was 5 µM; in [1], 20 µM.
For the molecule `Cc1n[nH]c(=O)c2c1c1cc(Br)ccc1n2Cc1ccc([N+](=O)[O-])cc1`, the half-inhibitory concentration (IC50) in assay [2] was above 10 µM; in assay [3], above 10 µM; in [4], 6 µM; in assay [5], above 10 µM; with Huh-7 it was 1 µM; in the assay with Caco-2, 2 µM. Further, the IC50 in the assay on MDA-MB-231 is 4 µM; with HCT-116, 2 µM; in the assay on PC-3, 1.5 µM; with NCI-H727, 1 µM; in [1], 2 µM.
Consider `Cc1n[nH]c(=O)c2c1c1cc(Br)ccc1n2Cc1cccc([N+](=O)[O-])c1`, for which the IC50 in assay [2] is above 10 µM; in assay [3], above 10 µM; in assay [4] it was 5.1 µM; in assay [5] it was 4.1 µM; with Huh-7, 2 µM; in the assay on Caco-2, 3 µM. Besides, the IC50 is 5 µM in the assay with MDA-MB-231; 4 µM in the assay with HCT-116; 5 µM with PC-3; 4 µM with NCI-H727; 5 µM in assay [1].
As to `Cc1n[nH]c(=O)c2c1c1cc(Br)ccc1n2Cc1ccc(C#N)cc1`, the concentration for half-maximal inhibition (IC50) in [2] was above 10 µM; in assay [3], above 10 µM; in [4] it was 1.9 µM; in [5], above 10 µM; with Huh-7, 2 µM; with Caco-2, 2 µM. Further, the IC50 in the assay with MDA-MB-231 was found to be 4 µM; with HCT-116, 2 µM; in the assay with PC-3 it was 2 µM; in the assay with NCI-H727 it was 3 µM; in assay [1], 2 µM.
On to `Cc1n[nH]c(=O)c2c1c1cc(F)ccc1n2Cc1ccc([N+](=O)[O-])cc1`, for which the concentration for half-maximal inhibition (IC50) in assay [2] is above 10 µM; in assay [3], above 10 µM; in assay [4], above 10 µM; in the assay on Huh-7, 5 µM; in the assay on Caco-2 it was 2 µM; with MDA-MB-231, 2 µM. Besides, the IC50 in the assay with HCT-116 was 5 µM; with PC-3, 0.6 µM; in the assay on NCI-H727 it was 5 µM; in assay [1], above 25 µM.
Regarding `Cc1n[nH]c(=O)c2c1c1cc(F)ccc1n2Cc1cccc([N+](=O)[O-])c1`, the half-inhibitory concentration (IC50) in assay [2] is above 10 µM; in assay [3] it was above 10 µM; in assay [4] it was above 10 µM; with Huh-7, 3 µM; with Caco-2, 2 µM; in the assay with MDA-MB-231, 0.8 µM. In addition, the half-maximal inhibitory concentration (IC50) was 4 µM with HCT-116, 0.7 µM in the assay with PC-3, 6 µM in the assay with NCI-H727 and above 25 µM in assay [1].
In the case of `Cc1n[nH]c(=O)c2c1c1cc(F)ccc1n2Cc1ccc(C#N)cc1`, the IC50 was above 10 µM in assay [2]; above 10 µM in assay [3]; above 10 µM in assay [4]; 3 µM with Huh-7; 2 µM in the assay on Caco-2; 1.5 µM in the assay on MDA-MB-231. The IC50 with HCT-116 is 5 µM; in the assay on PC-3, 1 µM; with NCI-H727 it was 4 µM; in assay [1] it was above 25 µM.
On to `Cc1n[nH]c(=O)c2c1c1cc(F)ccc1n2Cc1cccc(C#N)c1`, for which the half-maximal inhibitory concentration (IC50) in assay [2] is above 10 µM; in assay [3] it was above 10 µM; in assay [4], 5 µM; in the assay on Huh-7, 3 µM; in the assay with Caco-2, 2 µM; with MDA-MB-231 it was 12 µM. Besides, the concentration for half-maximal inhibition (IC50) with HCT-116 amounted to 6 µM; in the assay with PC-3, 4 µM; in the assay with NCI-H727 it was 6 µM; in [1], 8 µM.
In the case of `COc1ccc(Cn2c3ccc(F)cc3c3c(C)n[nH]c(=O)c32)cc1`, the IC50 in assay [2] was above 10 µM; in assay [3], above 10 µM; in assay [4] it was 4.2 µM; in the assay with Huh-7, 1 µM; with Caco-2 it was 2 µM; in the assay with MDA-MB-231, 2 µM. For the same molecule, the IC50 in the assay with HCT-116 is 2 µM; in the assay with PC-3, 2.5 µM; with NCI-H727, 3 µM; in assay [1], 5 µM.
Regarding `COc1cccc(Cn2c3ccc(F)cc3c3c(C)n[nH]c(=O)c32)c1`, the IC50 was above 10 µM in assay [2]; above 10 µM in assay [3]; above 10 µM in assay [4]; 1.5 µM in the assay with Huh-7; 2 µM in the assay on Caco-2; 0.9 µM with MDA-MB-231. In addition, the half-maximal inhibitory concentration (IC50) with HCT-116 is 4 µM; in the assay on PC-3, 0.4 µM; in the assay on NCI-H727, 2 µM; in [1] it was above 25 µM.
Take `COc1ccc2c(c1)c1c(C)n[nH]c(=O)c1n2Cc1ccc([N+](=O)[O-])cc1`: the IC50 was above 10 µM in [2]; above 10 µM in assay [3]; 2.6 µM in assay [4]; 3 µM in the assay on Huh-7; 5 µM in the assay on Caco-2; 2 µM with MDA-MB-231. For the same molecule, the IC50 in the assay with HCT-116 amounted to 5 µM; with PC-3 it was 3 µM; in the assay with NCI-H727, 2.5 µM; in [1] it was 4 µM.
For the molecule `COc1ccc2c(c1)c1c(C)n[nH]c(=O)c1n2Cc1cccc(C#N)c1`, the half-maximal inhibitory concentration (IC50) in [2] was above 10 µM; in assay [3], above 10 µM; in assay [4], 3.3 µM; with Huh-7 it was 2 µM; in the assay with Caco-2 it was 3 µM; in the assay on MDA-MB-231, 3 µM. Also, the IC50 worked out at 5 µM in the assay with HCT-116, 2 µM in the assay on PC-3, 4 µM with NCI-H727 and 5 µM in assay [1].
Turning to `COc1ccc(Cn2c3ccc(OC)cc3c3c(C)n[nH]c(=O)c32)cc1`, the half-maximal inhibitory concentration (IC50) in assay [2], in assay [3] and in assay [4] was above 10 µM each time.
Turning to `COc1cccc(Cn2c3ccc(OC)cc3c3c(C)n[nH]c(=O)c32)c1`, the IC50 in assay [2] is above 10 µM; in assay [3], above 10 µM; in [4] it was 6.3 µM; with Huh-7, 1 µM; with Caco-2, 2 µM; in the assay on MDA-MB-231, 3 µM. Also, the IC50 is 2 µM in the assay on HCT-116, 2.5 µM in the assay with PC-3, 3 µM with NCI-H727 and 1 µM in [1].
As for `CC[C@H](CO)Nc1nc(NCc2ccccc2)c2ncn(C(C)C)c2n1` [SELICICLIB], the concentration for half-maximal inhibition (IC50) with HCT-116 is 7 µM; with PC-3, 10 µM; with NCI-H727, 20 µM; in [1], above 25 µM.

Source of the values: ChEMBL document CHEMBL2086312, “Synthesis and biological evaluation of new 5-benzylated 4-oxo-3,4-dihydro-5H-pyridazino[4,5-b]indoles as PI3Kα inhibitors” (Eur J Med Chem, 2012).
